Assay results published in ChEMBL document CHEMBL5260793, “Novel pyrazolo[3,4-d]pyrimidine with 4-(1H-benzimidazol-2-yl)-phenylamine as broad spectrum anticancer agents: Synthesis, cell based assay, topoisomerase inhibition, DNA intercalation and bovine serum albumin studies” (Eur J Med Chem, 2017).
Active and inactive are the calls of the source. The calls are words filed in the database; no cut-off is given here.

Experiments:
[1] = test system: Panel ovarian (Carcinoma cell lines); test: Anticancer activity against human Panel ovarian (Carcinoma cell lines) assessed as cell growth inhibition incubated for 48 hrs by Sulphorhodamine B assay; assay type: functional
Method in brief: (§1)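 NCI-60 five-dose screen. Cells in RPMI 1640 with 5% FBS and 2 mM L-glutamine were plated at 5,000–40,000 cells/well and held 24 h before dosing. Compounds came from DMSO stocks and were given at five concentrations (10-fold or ½-log dilutions) for 48 h at 37 °C. Adherent cells were TCA-fixed and stained with SRB; A515 was read. GI50 was set from growth = 50% and TGI from Ti = Tz, using Tz/C/Ti.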

[2] = Anticancer activity against human Non-small cell lung cancer cell line assessed as total growth inhibition incubated for 48 hrs by Sulphorhodamine B assay; assay type: functional; method in brief: as §1
[3] = test system: Panel melanoma (Carcinoma cell lines); test: Anticancer activity against human Panel melanoma (Carcinoma cell lines) assessed as lethality incubated for 48 hrs by Sulphorhodamine B assay; assay type: functional
[4] = test system: Panel breast (Carcinoma cell lines); test: Anticancer activity against human Panel breast (Carcinoma cell lines) assessed as total growth inhibition incubated for 48 hrs by Sulphorhodamine B assay; assay type: functional; method in brief: as §1
[5] = molecular target: T1, DNA topoisomerase 1 (Homo sapiens) (UniProt P11387); test: Inhibition of human DNA topoisomerase I mediated supercoiled pHOT1 plasmid DNA relaxation upto 100 uM incubated for 30 mins by ethidium bromide staining based agarose gel electrophoresis analysis
T1 sequence (whole entry): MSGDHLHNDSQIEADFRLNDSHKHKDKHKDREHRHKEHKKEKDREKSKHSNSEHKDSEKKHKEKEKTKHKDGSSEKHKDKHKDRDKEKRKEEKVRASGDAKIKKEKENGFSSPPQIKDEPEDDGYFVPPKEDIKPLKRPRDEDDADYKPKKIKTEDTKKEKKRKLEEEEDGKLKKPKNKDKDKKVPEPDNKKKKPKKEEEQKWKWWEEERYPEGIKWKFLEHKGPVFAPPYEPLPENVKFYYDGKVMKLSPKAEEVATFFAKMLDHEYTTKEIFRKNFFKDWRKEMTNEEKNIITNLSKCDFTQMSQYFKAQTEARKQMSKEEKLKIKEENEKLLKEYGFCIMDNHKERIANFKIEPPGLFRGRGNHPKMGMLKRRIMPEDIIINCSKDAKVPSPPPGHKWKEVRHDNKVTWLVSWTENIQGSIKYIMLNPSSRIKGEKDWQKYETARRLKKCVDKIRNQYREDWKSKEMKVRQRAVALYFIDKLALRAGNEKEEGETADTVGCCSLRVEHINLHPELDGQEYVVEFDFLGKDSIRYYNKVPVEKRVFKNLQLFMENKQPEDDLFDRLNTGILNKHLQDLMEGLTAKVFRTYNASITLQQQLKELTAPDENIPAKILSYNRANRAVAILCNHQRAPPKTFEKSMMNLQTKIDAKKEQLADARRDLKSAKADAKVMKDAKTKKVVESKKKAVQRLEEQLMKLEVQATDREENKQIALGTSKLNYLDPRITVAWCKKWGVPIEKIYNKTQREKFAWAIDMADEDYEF

[6] = test system: Panel renal (Carcinoma cell lines); test: Anticancer activity against human Panel renal (Carcinoma cell lines) assessed as cell growth inhibition incubated for 48 hrs by Sulphorhodamine B assay; assay type: functional; method in brief: as §1
[7] = test system: Panel colon (Carcinoma cell lines); test: Anticancer activity against human Panel colon (Carcinoma cell lines) assessed as cell growth inhibition incubated for 48 hrs by Sulphorhodamine B assay; assay type: functional; method in brief: as §1
[8] = test system: Panel prostate (Carcinoma cell lines); test: Anticancer activity against human Panel prostate (Carcinoma cell lines) assessed as total growth inhibition incubated for 48 hrs by Sulphorhodamine B assay; assay type: functional; method in brief: as §1
[9] = test system: Panel renal (Carcinoma cell lines); test: Anticancer activity against human Panel renal (Carcinoma cell lines) assessed as lethality incubated for 48 hrs by Sulphorhodamine B assay; assay type: functional
[10] = test system: Panel colon (Carcinoma cell lines); test: Anticancer activity against human Panel colon (Carcinoma cell lines) assessed as lethality incubated for 48 hrs by Sulphorhodamine B assay; assay type: functional
[11] = test system: Panel CNS (Carcinoma cell lines); test: Anticancer activity against human Panel CNS (Carcinoma cell lines) assessed as total growth inhibition incubated for 48 hrs by Sulphorhodamine B assay; assay type: functional; method in brief: as §1
Calf thymus DNA [12] = test: Binding affinity to calf thymus DNA assessed as hypochromicity at pH 7.4 at 10 uM by UV-vis absorption spectroscopy; assay type: nucleic-acid assay; conditions: Bos taurus
Method in brief: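 Absorption titration at 300 K in a 1 cm cell, background subtracted. Compound was fixed (10 μM per legend; 20 μM in methods) with ct-DNA added up to 15–20 μM in 10 mM phosphate buffer, pH 7.4 (A260/A280 1.82). A buffer-addition control was run. K was taken from the 1/(Af−Aobs) vs 1/[DNA] fit.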

[13] = test system: Panel prostate (Carcinoma cell lines); test: Anticancer activity against human Panel prostate (Carcinoma cell lines) assessed as cell growth inhibition incubated for 48 hrs by Sulphorhodamine B assay; assay type: functional; method in brief: as §1
[14] = test system: Panel renal (Carcinoma cell lines); test: Anticancer activity against human Panel renal (Carcinoma cell lines) assessed as total growth inhibition incubated for 48 hrs by Sulphorhodamine B assay; assay type: functional
[15] = molecular target: DNA topoisomerase 2-alpha (Homo sapiens) (UniProt P11388); test: Inhibition of human DNA topoisomerase II-alpha mediated supercoiled pHOT1 plasmid DNA relaxation at 100 uM incubated for 30 mins by ethidium bromide staining based agarose gel electrophoresis analysis
Sequence of DNA topoisomerase 2-alpha (Homo sapiens) (P11388 whole entry): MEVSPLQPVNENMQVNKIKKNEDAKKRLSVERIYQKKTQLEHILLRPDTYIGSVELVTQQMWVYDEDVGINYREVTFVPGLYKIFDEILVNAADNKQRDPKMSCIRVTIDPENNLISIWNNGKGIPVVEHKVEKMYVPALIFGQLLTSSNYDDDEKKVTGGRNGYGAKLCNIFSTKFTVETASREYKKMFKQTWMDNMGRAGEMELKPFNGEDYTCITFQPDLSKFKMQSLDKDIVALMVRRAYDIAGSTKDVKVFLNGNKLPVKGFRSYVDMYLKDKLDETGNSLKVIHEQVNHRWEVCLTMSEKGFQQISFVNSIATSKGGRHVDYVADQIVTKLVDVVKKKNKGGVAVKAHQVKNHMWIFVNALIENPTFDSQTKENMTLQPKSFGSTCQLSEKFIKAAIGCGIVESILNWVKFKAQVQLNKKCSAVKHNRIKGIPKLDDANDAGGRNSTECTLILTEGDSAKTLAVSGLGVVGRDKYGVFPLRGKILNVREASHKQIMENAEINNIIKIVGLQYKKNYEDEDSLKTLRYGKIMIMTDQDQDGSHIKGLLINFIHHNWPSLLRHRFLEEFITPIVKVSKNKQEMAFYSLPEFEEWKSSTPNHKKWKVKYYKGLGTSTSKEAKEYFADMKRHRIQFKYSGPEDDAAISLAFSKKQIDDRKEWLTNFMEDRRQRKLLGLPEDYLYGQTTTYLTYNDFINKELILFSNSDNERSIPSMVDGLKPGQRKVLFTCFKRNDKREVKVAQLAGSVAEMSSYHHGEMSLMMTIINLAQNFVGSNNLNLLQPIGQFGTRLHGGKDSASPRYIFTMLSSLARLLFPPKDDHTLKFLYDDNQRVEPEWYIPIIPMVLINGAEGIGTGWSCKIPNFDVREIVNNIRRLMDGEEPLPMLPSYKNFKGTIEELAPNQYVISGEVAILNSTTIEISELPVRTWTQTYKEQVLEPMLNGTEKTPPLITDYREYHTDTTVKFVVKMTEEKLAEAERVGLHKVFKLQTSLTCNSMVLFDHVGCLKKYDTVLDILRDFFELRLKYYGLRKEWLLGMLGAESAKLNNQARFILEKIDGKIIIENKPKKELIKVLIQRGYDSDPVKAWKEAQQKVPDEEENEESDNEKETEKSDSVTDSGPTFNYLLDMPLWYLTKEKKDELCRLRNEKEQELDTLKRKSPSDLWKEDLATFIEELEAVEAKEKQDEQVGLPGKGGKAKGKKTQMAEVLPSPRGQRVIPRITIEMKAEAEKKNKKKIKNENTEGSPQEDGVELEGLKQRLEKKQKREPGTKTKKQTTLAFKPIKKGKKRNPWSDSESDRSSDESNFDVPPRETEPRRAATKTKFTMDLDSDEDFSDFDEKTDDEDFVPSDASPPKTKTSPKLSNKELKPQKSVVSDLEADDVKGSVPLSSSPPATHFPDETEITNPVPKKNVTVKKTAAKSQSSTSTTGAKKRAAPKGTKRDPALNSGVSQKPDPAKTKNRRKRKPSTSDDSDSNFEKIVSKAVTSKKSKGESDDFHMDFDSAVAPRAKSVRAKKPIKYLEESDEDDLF
Method in brief: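 Reaction buffer: 50 mM Tris-Cl pH 8.0, 120 mM KCl, 10 mM MgCl2, 0.5 mM ATP, 0.5 mM DTT. Each reaction held 500 ng supercoiled pHOT1 and 1 U human Topo IIα, with compound at 10–100 μM, for 30 min at 37 °C. Reactions were stopped with glycerol/EDTA/bromophenol blue, run on 1% agarose in TBE, and stained with ethidium bromide. Etoposide 25 μM was the positive control.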

[16] = Anticancer activity against human Non-small cell lung cancer cell line assessed as lethality incubated for 48 hrs by Sulphorhodamine B assay; assay type: functional
Albumin = Albumin (Bos taurus, UniProt P02769); test: Binding affinity to bovine serum albumin assessed as decrease in fluorescence intensity at pH 7.4 at 0 to 30 uM by fluorescence quenching method; conditions: cattle
Sequence of Albumin (P02769 whole entry): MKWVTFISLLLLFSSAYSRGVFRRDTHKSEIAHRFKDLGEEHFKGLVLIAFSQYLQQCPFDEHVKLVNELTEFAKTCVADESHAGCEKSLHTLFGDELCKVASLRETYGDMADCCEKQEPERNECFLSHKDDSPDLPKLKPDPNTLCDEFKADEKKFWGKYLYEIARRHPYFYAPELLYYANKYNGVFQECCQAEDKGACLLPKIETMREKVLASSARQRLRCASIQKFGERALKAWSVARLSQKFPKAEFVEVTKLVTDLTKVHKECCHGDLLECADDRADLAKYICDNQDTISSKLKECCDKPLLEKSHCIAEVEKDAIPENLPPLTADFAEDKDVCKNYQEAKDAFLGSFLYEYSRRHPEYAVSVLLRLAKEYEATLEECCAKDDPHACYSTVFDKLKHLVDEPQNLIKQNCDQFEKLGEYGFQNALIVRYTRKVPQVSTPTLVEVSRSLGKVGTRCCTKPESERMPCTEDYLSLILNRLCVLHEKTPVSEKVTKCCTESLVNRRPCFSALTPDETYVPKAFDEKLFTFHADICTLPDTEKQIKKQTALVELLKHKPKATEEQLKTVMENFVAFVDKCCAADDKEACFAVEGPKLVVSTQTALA

[17] = test system: Panel CNS (Carcinoma cell lines); test: Anticancer activity against human Panel CNS (Carcinoma cell lines) assessed as cell growth inhibition incubated for 48 hrs by Sulphorhodamine B assay; assay type: functional; method in brief: as §1
Calf thymus DNA [18] = test: Displacement of Ethidium bromide from calf thymus DNA/EtBr complex assessed as decrease in fluorescent intensity by fluorescence based EtBr-displacement assay; assay type: nucleic-acid assay; conditions: Bos taurus
Method in brief: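 ct-DNA (0–20 μM) was pre-mixed with ethidium bromide, diluted from a 1 mM stock. Compound was then added in 2 μM steps up to 50 μM, with mixing after each addition. Emission was recorded with excitation at 480 nm.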

[19] = test system: Panel leukemia (Carcinoma cell lines); test: Anticancer activity against human Panel leukemia (Carcinoma cell lines) assessed as cell growth inhibition incubated for 48 hrs by Sulphorhodamine B assay; assay type: functional; method in brief: as §1
[20] = test system: Panel ovarian (Carcinoma cell lines); test: Anticancer activity against human Panel ovarian (Carcinoma cell lines) assessed as lethality incubated for 48 hrs by Sulphorhodamine B assay; assay type: functional
[21] = Anticancer activity against human Non-small cell lung cancer cell line assessed as cell growth inhibition incubated for 48 hrs by Sulphorhodamine B assay; assay type: functional; method in brief: as §1
[22] = test system: Panel leukemia (Carcinoma cell lines); test: Anticancer activity against human Panel leukemia (Carcinoma cell lines) assessed as lethality incubated for 48 hrs by Sulphorhodamine B assay; assay type: functional
[23] = test system: Panel CNS (Carcinoma cell lines); test: Anticancer activity against human Panel CNS (Carcinoma cell lines) assessed as lethality incubated for 48 hrs by Sulphorhodamine B assay; assay type: functional

Compound | GI50 [1] | TGI [2] | LC50 (lethal concentration 50) [3] | TGI [4] | inhibition [5] | GI50 [6] | GI50 [7] | TGI [8] | LC50 (50% lethal concentration) [9] | LC50 (lethal concentration, 50% cell kill) [10] | TGI [11] | Activity (Calf thymus DNA [12]) | GI50 [13] | TGI [14] | inhibition [15] | LC50 (lethal concentration, 50% cell kill) [16] | Activity (Albumin) | GI50 [17] | Activity (Calf thymus DNA [18]) | GI50 [19] | other results
OCCN1CCN(c2nc(Nc3ccc(-c4nc5ccccc5[nH]4)cc3)c3cn[nH]c3n2)CC1 | 1.84 µM | 3.23 µM | 5.83 µM | 3.83 µM | inactive | 1.76 µM | 0.72 µM | 2.96 µM | 5.85 µM | 5.71 µM | 3.26 µM | Active | 1.49 µM | 3.26 µM | Active | 6.26 µM | Active | 1.47 µM | Active | 0.44 µM | LC50 (concentration killing 50% of cells) [20]: 6.09 µM; GI50 [21]: 1.57 µM; LC50 [22]: > 100 µM; LC50 (concentration killing 50% of cells) [23]: 5.72 µM
Fc1ccc(Nc2nc(Nc3ccc(-c4nc5ccccc5[nH]4)cc3)c3cn[nH]c3n2)cc1 | 2.49 µM | 5.37 µM | 6.92 µM | 4.8 µM | inactive | 1.84 µM | 1.78 µM | 4.14 µM | 18.2 µM | 6.8 µM | 5.08 µM | Active | 1.95 µM | 7.35 µM | Active | 32.5 µM | Active | 2.06 µM | Active | 2.62 µM | LC50 (concentration killing 50% of cells) [20]: 28.9 µM; GI50 [21]: 2.11 µM; LC50 [22]: > 100 µM; LC50 (concentration killing 50% of cells) [23]: 20.4 µM
